Activity calls are given as the source filed them.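 Rule for the calls, unless noted: active = Her2 level under about 52% in both replicate screens, with viability over 70% of control (limit read from the data); inconclusive = Her2 under the limit in one screen only, or viability under 70%; inactive = Her2 level above the set limit.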 Peptide text beside a SMILES is read from it. * marks the point of attachment. Boc = CC(C)(C)OC(=O)*
Key:
[1] = reducers of endogenous Her2 protein level, primary screen, SKBR3 breast tumor cells, AlphaScreen, ATP viability (AID 461); settings: 18-24 h, measured here: SKBR3 viability, ATP luminescence, at 10 µM;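 for Her2 level: lower value means less Her2 protein in the cells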;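 for viability: percent of carrier control wells set as 100% viability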
[2] = molecular target: Receptor tyrosine-protein kinase erbB-2 (Homo sapiens) (UniProt P04626); test: as above; settings: 18-24 h, at 10 µM, stronger effect = lower value
[3] = SK-BR-3 cell growth inhibitors, pilot screen, 24 h, human (AID 572;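 active = viability at or below 10% of carrier control in both of two separate runs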;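 note: compound exposure lasted between 18 and 24 h rather than exactly 24 h; 100% = carrier-treated control wells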); settings: SK-BR-3 viability, CellTiter-Glo luminescence, at 10 µM, stronger effect = lower value
[4] = HUVEC growth inhibition – cell-based, human, primary screen (AID 575;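 active = viability at or below 30% in both replicate assays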;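 note: 100% = median of untreated cell wells with 0.1% DMSO on each plate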); settings: HUVEC proliferation, CellTiter-Glo luminescence, 72 h; at 10 µM; stronger effect = lower value
Method in brief: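 Assay system: primary human umbilical vein endothelial cells / Buffer or medium: endothelial basal medium with 2% FBS plus growth supplements / Compound dosing: one dose, 10 µM final, 0.1% DMSO / Timing: 72 h treatment at 37 °C / Signal: CTG luminescence / Benchmarks: 32 DMSO-only cell-control wells (high), 32 MePR drug-control wells (low) per plate / Plate: collagen-coated 384-well format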

[5] = growth inhibitors of H69AR lung tumor, primary screen, human, duplicate replicates (AID 580;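 active = viability at or under a set limit in both replicates, limit being median viability minus 3 SD, cut at about 48% in these data, passing the limit was not always enough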;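 note: 100% = mean luminescence of untreated wells and 0% = no signal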); settings: H69AR lung tumor cells viability, ATP luminescence, 72 h; at 10 µM; stronger effect = lower value
[6] = reversal of MRP1-mediated doxorubicin resistance, pilot screen, H69AR cells, doxorubicin co-treatment (AID 601;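 active = viability loss from added drug above about 55%, and viability with drug at most 40%, in both replicates, limit read from the data, passing the limit was not always enough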); settings: CellTiter-Glo, 72 h, at 10 µM; for differential viability (reversal): stronger effect = higher value
[7] = 384-well plate pilot, post-Golgi transport modulator project, inhibition of yeast transport mutant growth (AID 636; in the data active = inhibition above about 31%); settings: absorbance 615 nm, about 18 h, stronger effect = higher value
[8] = growth suppression of yeast trafficking mutant, preliminary HTS, modulators of trafficking downstream of Golgi apparatus project, 1536-format plate, OD 615 nm (AID 637; in the data active = inhibition above about 30%); settings: yeast transport mutant growth, absorbance 615 nm, 18 h; stronger effect = higher value
[9] = H69AR cells + 2 uM doxorubicin, measured here: viability with 2 uM doxorubicin, stronger effect = lower value
[10] = H69AR cells, compound alone cytotoxicity

Sequence of Receptor tyrosine-protein kinase erbB-2 (Homo sapiens) (P04626 whole entry, looked up): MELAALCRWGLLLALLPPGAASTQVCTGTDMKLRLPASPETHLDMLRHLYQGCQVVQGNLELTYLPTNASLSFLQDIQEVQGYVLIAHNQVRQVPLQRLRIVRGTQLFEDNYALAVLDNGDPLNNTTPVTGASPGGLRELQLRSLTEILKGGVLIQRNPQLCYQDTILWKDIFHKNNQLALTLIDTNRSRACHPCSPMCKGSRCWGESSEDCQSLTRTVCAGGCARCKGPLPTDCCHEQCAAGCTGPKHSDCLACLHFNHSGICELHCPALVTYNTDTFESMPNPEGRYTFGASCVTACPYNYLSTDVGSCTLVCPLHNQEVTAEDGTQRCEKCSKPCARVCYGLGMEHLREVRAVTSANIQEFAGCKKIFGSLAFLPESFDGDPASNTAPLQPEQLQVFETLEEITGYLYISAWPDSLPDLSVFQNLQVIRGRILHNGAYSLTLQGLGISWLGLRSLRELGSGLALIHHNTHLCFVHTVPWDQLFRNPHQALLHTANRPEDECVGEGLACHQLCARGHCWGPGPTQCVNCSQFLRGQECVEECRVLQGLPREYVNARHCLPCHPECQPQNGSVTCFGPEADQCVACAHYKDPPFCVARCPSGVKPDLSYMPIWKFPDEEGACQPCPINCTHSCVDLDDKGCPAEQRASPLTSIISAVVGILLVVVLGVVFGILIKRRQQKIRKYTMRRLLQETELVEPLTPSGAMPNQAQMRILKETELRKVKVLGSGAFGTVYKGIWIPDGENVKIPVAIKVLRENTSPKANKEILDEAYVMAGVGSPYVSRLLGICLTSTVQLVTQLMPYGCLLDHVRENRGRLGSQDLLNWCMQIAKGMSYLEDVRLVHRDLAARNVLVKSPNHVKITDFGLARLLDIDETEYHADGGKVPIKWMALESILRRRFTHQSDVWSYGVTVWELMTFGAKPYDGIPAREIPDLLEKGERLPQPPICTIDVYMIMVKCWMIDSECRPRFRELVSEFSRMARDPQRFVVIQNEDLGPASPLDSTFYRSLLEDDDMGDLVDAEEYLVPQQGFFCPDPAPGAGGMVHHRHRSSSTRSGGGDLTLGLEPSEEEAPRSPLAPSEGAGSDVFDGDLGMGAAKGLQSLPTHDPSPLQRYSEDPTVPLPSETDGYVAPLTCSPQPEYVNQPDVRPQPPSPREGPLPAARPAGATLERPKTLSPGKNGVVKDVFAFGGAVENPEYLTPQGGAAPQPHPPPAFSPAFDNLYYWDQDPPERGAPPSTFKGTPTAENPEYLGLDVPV

| Structure (SMILES) | viability [1] | Her2 level [2] | viability [3] | viability [4] | viability [5] | differential viability (reversal) ([6]; H69AR cells + 2 uM doxorubicin) | viability [6, 9] | viability [6, 10] | inhibition [7] | inhibition [8] |
| --- | --- | --- | --- | --- | --- | --- | --- | --- | --- | --- |
| COc1ccc(S(=O)(=O)NCCC(=O)NC2CCCCCCC2)cc1 | 108% | 85.5% (inactive) | 108% (inactive) | 105% (inactive) | 88.6% (inactive) | 2.31% (inactive) | 86.3% | 88.6% | 0% (inactive) | -8.2% (inactive) |
| CCS(=O)(=O)N1CCCC(C(=O)NCc2ccccc2Cl)C1 (stereo not given) | 90% | 110% (inactive) | 90% (inactive) | 99.1% (inactive) | 94.7% (inactive) | 5.79% (inactive) | 88.9% | 94.7% | -7.6% (inactive) | -3.61% (inactive) |
| O=C(Cn1cnc2ccccc2c1=O)NCCC(=O)N1CCN(Cc2ccccc2)CC1 | 89% | 90% (inactive) | 89% (inactive) | 98.6% (inactive) | 89.8% (inactive) | 4.66% (inactive) | 85.2% | 89.8% | 0.52% (inactive) | 0.98% (inactive) |
| O=C(NC1CCS(=O)(=O)C1)c1c(NC(=O)C2COc3ccccc3O2)sc2c1CCCC2 (stereo not given) | 67% | 69.5% (inactive) | 67% (inactive) | 45.3% (inactive) | 38.3% (active) | 2.25% (inactive) | 36% | 38.3% | -4.67% (inactive) | -1.61% (inactive) |
| COc1ccc2nc(N3CCC(C)CC3)c(C#N)cc2c1 | 108% | 101% (inactive) | 108% (inactive) | 86.6% (inactive) | 26.8% (active) | 3.77% (inactive) | 23% | 26.8% | -5.33% (inactive) | 2.62% (inactive) |
| Cc1cc(NS(=O)(=O)c2ccc(Nc3nc(-c4sc(N)nc4C)cs3)cc2)no1 | 104% | 116% (inactive) | 104% (inactive) | 75.5% (inactive) | 98% (inactive) | 9.14% (inactive) | 88.8% | 98% | -4.08% (inactive) | -4% (inactive) |
| COc1cccc(C(=O)Nc2ccc(C)cc2)c1 | 99% | 102% (inactive) | 99% (inactive) | 84.6% (inactive) | 92.3% (inactive) | 3.96% (inactive) | 88.3% | 92.3% | -3.47% (inactive) | -7.46% (inactive) |
| COc1ccccc1CN1C(=S)SC(C)(C)C1NO (stereo not given) | 100% | 93.5% (inactive) | 100% (inactive) | 73.8% (inactive) | 98.3% (inactive) | 8.72% (inactive) | 89.6% | 98.3% | -3.73% (inactive) | 2.42% (inactive) |
| COc1cc(CNc2ccc(N3CCOCC3)c(C(=O)O)c2)ccc1OCC(N)=O | 106% | 102% (inactive) | 106% (inactive) | 97.4% (inactive) | 99.9% (inactive) | 0.83% (inactive) | 99.1% | 99.9% | -4.67% (inactive) | -2.13% (inactive) |
| CC(=O)N1CCc2cc(S(=O)(=O)NCCC3=CCCCC3)ccc21 | 108% | 85% (inactive) | 108% (inactive) | 64% (inactive) | 91.1% (inactive) | -7.85% (inactive) | 99% | 91.1% | -3.29% (inactive) | -2.22% (inactive) |
| CC(C)CC(NC(=O)OC(C)(C)C)C(=O)NC(C(=O)NC(C)C(N)=O)C(C)C (stereo not drawn) (Boc-Leu-Val-Ala-NH2; configuration not given here) | 102% | 107% (inactive) | 102% (inactive) | 94.2% (inactive) | 112% (inactive) | 19.3% (inactive) | 93% | 112% | -4.27% (inactive) | -3.23% (inactive) |
| CCOC(=O)N1CCN(C(=O)c2csc3c2CCCCC3)CC1 | 93.5% | 112% (inactive) | 93.5% (inactive) | 94.9% (inactive) | 90.8% (inactive) | -1.73% (inactive) | 92.5% | 90.8% | 0.51% (inactive) | -13.7% (inactive) |
| CCCCc1noc2c1/C(=N\O)CC(c1ccccc1)C2 (stereo not given) | 86% | 82.5% (inactive) | 86% (inactive) | 108% (inactive) | 90.5% (inactive) | -0.815% (inactive) | 91.3% | 90.5% | 3.11% (inactive) | -3.77% (inactive) |
| CSCC[C@@H](Nc1nc(-c2ccccc2)nc2c1oc1ccccc12)C(=O)O | 91% | 75% (inactive) | 91% (inactive) | 84.2% (inactive) | 93.8% (inactive) | -1.28% (inactive) | 95.1% | 93.8% | -7.43% (inactive) | -0.82% (inactive) |
| CC(=O)c1ccc(-c2nc3ccccc3n2C)o1 | 104% | 81% (inactive) | 104% (inactive) | 96.7% (inactive) | 72.7% (inactive) | 3.04% (inactive) | 69.6% | 72.7% | -6.8% (inactive) | -1.9% (inactive) |
| C=CCn1c(SCC(=O)NC2CCCCC2)nnc1-c1sc(N)nc1C | 99.5% | 102% (inactive) | 99.5% (inactive) | 110% (inactive) | 95.8% (inactive) | 0.86% (inactive) | 94.9% | 95.8% | -2.8% (inactive) | -1.45% (inactive) |

| Structure (SMILES) | viability [1] | Her2 level [2] | viability [3] | viability [4] | viability [5] | differential viability (reversal) ([6]; H69AR cells + 2 uM doxorubicin) | viability [6, 9] | viability [6, 10] | inhibition [7] | inhibition [8] |
| --- | --- | --- | --- | --- | --- | --- | --- | --- | --- | --- |
| CC1=C(C(=O)NCc2ccccc2)C(c2ccccc2OCC(N)=O)NC(=O)N1 (stereo not given) | 93.5% | 77% (inactive) | 93.5% (inactive) | 89.1% (inactive) | 109% (inactive) | 15.9% (inactive) | 92.9% | 109% | -4.13% (inactive) | 1.43% (inactive) |
| Cc1ccc(Br)cc1S(=O)(=O)N1CCN(c2ccccc2)CC1 | 93.5% | 116% (inactive) | 93.5% (inactive) | 76.2% (inactive) | 79.4% (inactive) | -5.03% (inactive) | 84.5% | 79.4% | 1.17% (inactive) | -8.5% (inactive) |
| Cc1c2c(nc3nc4ccccc4n13)CC(C)(C)CC2=O | 130% | 100% (inactive) | 130% (inactive) | 91.1% (inactive) | 70.9% (inactive) | 36.9% (inactive) | 34% | 70.9% | -3.42% (inactive) | 4.43% (inactive) |
| COC(=O)c1[nH]c2cccc(C)c2c1NC(=O)CN1CCCc2ccccc21 | 77.5% | 92% (inactive) | 77.5% (inactive) | 67.1% (inactive) | 78.8% (inactive) | 2.1% (inactive) | 76.7% | 78.8% | -1.47% (inactive) | 2.79% (inactive) |
| CCOC(=O)c1c(NC(=O)c2cccs2)sc(C)c1C | 77% | 83.5% (inactive) | 77% (inactive) | 67.8% (inactive) | 86.2% (inactive) | 2.64% (inactive) | 83.6% | 86.2% | -5.33% (inactive) | -0.16% (inactive) |
| CCCN(C(=O)CSc1nnc(-c2ccoc2C)n1N)C1CCS(=O)(=O)C1 (stereo not given) | 86.5% | 88.5% (inactive) | 86.5% (inactive) | 79.7% (inactive) | 94.8% (inactive) | 7.94% (inactive) | 86.9% | 94.8% | -2.6% (inactive) | 2.13% (inactive) |
| Cc1ccc(C(C(=O)NC(C)(C)C)N(C(=O)c2csnn2)c2cccc(F)c2)o1 (stereo not given) | 83.5% | 97% (inactive) | 83.5% (inactive) | 103% (inactive) | 92.8% (inactive) | 1.6% (inactive) | 91.2% | 92.8% | -3.6% (inactive) | 24.4% (inactive) |
| OCCN1CCN(CC(O)COc2ccc3ccccc3c2)CC1 (stereo not given) | 88.5% | 82% (inactive) | 88.5% (inactive) | 92.8% (inactive) | 102% (inactive) | 10% (inactive) | 92.3% | 102% | -4.8% (inactive) | 5.25% (inactive) |
| CCOC(=O)C(NCc1ccccc1OC)(NC(C)=O)C(F)(F)F (stereo not given) | 116% | 91% (inactive) | 116% (inactive) | 98.8% (inactive) | 91.8% (inactive) | 1.75% (inactive) | 90.1% | 91.8% | -2.6% (inactive) | -0.63% (inactive) |
| CC(C)(C)NCc1cc2ccccc2[nH]c1=O | 90% | 74.5% (inactive) | 90% (inactive) | 99.1% (inactive) | 93.2% (inactive) | 9.9% (inactive) | 83.3% | 93.2% | -9.05% (inactive) | -2.5% (inactive) |
| Cc1ccc(C(=O)Nc2nc3c(s2)CCCC3)o1 | 104% | 72% (inactive) | 104% (inactive) | 60.9% (inactive) | 73.3% (inactive) | -5.85% (inactive) | 79.1% | 73.3% | -1.71% (inactive) | 16.6% (inactive) |
| Cc1cccc(NS(=O)(=O)c2cc(C(=O)OCC(=O)Nc3cc(C)on3)ccc2C)c1 | 93% | 86% (inactive) | 93% (inactive) | 77.7% (inactive) | 112% (inactive) | 10.1% (inactive) | 102% | 112% | -2.8% (inactive) | -2.26% (inactive) |
| CCSc1nnc(-c2cccs2)o1 | 89% | 106% (inactive) | 89% (inactive) | 87.3% (inactive) | 92.3% (inactive) | -4.3% (inactive) | 96.6% | 92.3% | -0.13% (inactive) | -2.83% (inactive) |
| O=C(Cn1nc(-c2ccc3c(c2)OCCO3)ccc1=O)Nc1ccc(N2CCOCC2)cc1 | 94% | 108% (inactive) | 94% (inactive) | 112% (inactive) | 110% (inactive) | 16.4% (inactive) | 93.2% | 110% | -3.03% (inactive) | 0.17% (inactive) |
| O=C(CNC(=O)c1ccccc1C(=O)O)c1ccccc1 | 128% | 79.5% (inactive) | 128% (inactive) | 100% (inactive) | 90% (inactive) | 7.15% (inactive) | 82.8% | 90% | 2.6% (inactive) | -0.49% (inactive) |

Reference: PubChem BioAssay
